Values belong to the molecule of their own block, whether it stands above or below them.
Key:
[1] = target: human Bcl-xL (residues 1-209) (Homo sapiens, UniProt Q07817); test: Fluorescence polarization competition binding assay, Bcl-xL; settings: FP competition binding assay
[2] = target: human Mcl-1 (residues 172-327) (Homo sapiens, UniProt Q07820); test: Fluorescence polarization competition binding assay, Mcl-1; settings: FP competition binding assay
Summary of the method: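 c-myc-tagged human Mcl-1 (172-327) from E. coli BL21(DE3), TEV-cleaved from MBP, at 50 nM. Serially diluted unlabelled 23-residue peptides are premixed with Mcl-1 first. FITC-Bim-BH3 (10 nM) is then added and mixed overnight at 37 °C, returned to room temperature and anisotropy read. Buffer: phosphate, pH 7.8. Ki from complete competitive binding model fitting five parameters, Bim Kd fixed 1 nM; unlabelled Bim-BH3 reference; ≥2 experiments, SD.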

[3] = target: human Mcl-1 (residues 172-327), c-myc tagged (human) (UniProt Q07820); test: fluorescence polarisation
[4] = target: human Bcl-xL (residues 1-209), c-myc tagged (human) (UniProt Q07817); test: fluorescence polarisation
Mcl-1 = Mcl-1 (Homo sapiens, UniProt Q07820); test: Yeast surface display binding, soluble Mcl-1; settings: yeast cells displaying the peptide titrated with soluble Mcl-1
Summary of the method: (§1)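 EBY100 yeast displaying the BH3 peptide as Aga2p fusion with C-terminal FLAG tag, incubated with c-myc-tagged pro-survival protein. Expression is read by anti-FLAG/FITC and binding by anti-c-myc/PE. Cells are gated by forward scatter on a FACScan flow cytometer, typically 10,000 events analysed.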

Bcl-xL = Bcl-xL (Homo sapiens, UniProt Q07817); test: Yeast surface display binding, soluble Bcl-xL; settings: yeast cells displaying the peptide titrated with soluble Bcl-xL
Summary of the method: as §1

[5] = target: T1, human Bcl-w (residues 1-164), c-myc tagged (human), Q92843; test: SEC; settings: remark: other sources report otherwise
T1 chain: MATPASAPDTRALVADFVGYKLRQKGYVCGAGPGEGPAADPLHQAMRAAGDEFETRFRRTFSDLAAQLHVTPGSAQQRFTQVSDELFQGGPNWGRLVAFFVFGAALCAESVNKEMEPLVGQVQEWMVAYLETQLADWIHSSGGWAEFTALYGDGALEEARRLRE

Sequence of human Mcl-1 (residues 172-327), c-myc tagged (human) (Q07820 172-327): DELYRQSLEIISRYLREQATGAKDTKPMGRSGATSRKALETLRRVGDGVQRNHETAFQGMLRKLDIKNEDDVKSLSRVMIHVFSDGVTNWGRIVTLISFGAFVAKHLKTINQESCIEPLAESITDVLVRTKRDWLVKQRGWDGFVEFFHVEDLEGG
Sequence of human Bcl-xL (residues 1-209), c-myc tagged (human) (Q07817 1-209): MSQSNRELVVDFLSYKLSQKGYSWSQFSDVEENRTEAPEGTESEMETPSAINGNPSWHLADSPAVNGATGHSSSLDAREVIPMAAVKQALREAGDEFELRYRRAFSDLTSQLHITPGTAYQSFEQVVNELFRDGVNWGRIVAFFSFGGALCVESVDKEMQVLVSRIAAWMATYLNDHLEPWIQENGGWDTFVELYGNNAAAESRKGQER
Sequence of Bcl-xL (Q07817 1-209): as above
Sequence of human Bcl-xL (residues 1-209) (Q07817 1-209): as above
Sequence of human Mcl-1 (residues 172-327) (Q07820 172-327): as the sequence (Q07820 172-327) above
Sequence of Mcl-1 (Q07820 172-327): as above

Molecule: CC[C@H](C)[C@H](NC(=O)[C@H](CCCNC(=N)N)NC(=O)[C@H](CCCNC(=N)N)NC(=O)[C@H](CC(C)C)NC(=O)[C@H](CCC(=O)O)NC(=O)[C@H](CCC(N)=O)NC(=O)[C@H](C)NC(=O)[C@@H](NC(=O)[C@H](Cc1c[nH]c2ccccc12)NC(=O)[C@@H](NC(=O)[C@H](CCC(=O)O)NC(=O)[C@@H]1CCCN1C(=O)[C@H](CCCNC(=N)N)NC(C)=O)[C@@H](C)CC)[C@@H](C)CC)C(=O)NCC(=O)N[C@@H](CC(=O)O)C(=O)N[C@@H](CCC(=O)O)C(=O)N[C@H](C(=O)N[C@@H](CC(N)=O)C(=O)N[C@@H](C)C(=O)N[C@@H](Cc1ccc(O)cc1)C(=O)N[C@@H](Cc1ccc(O)cc1)C(=O)N[C@@H](C)C(=O)N[C@@H](CCCNC(=N)N)C(N)=O)C(C)C [Phe4aVal mutation in Bim-BH3]
reduction of affinity for Bcl-xL relative to Bim-BH3 [1]: ~30 fold | increase of affinity for Mcl-1 relative to Bim-BH3 [2]: more than 10 fold

Molecule: Bim-BH3 with a Phe4aVal mutation (synthetic peptide)
Ki [4]: 30 nM | Ki [3]: < 0.1 nM

B1: human Bcl-w (residues 1-164), c-myc tagged, Q92843 1-164 (domain or fragment)
chain: MATPASAPDTRALVADFVGYKLRQKGYVCGAGPGEGPAADPLHQAMRAAGDEFETRFRRTFSDLAAQLHVTPGSAQQRFTQVSDELFQGGPNWGRLVAFFVFGAALCAESVNKEMEPLVGQVQEWMVAYLETQLADWIHSSGGWAEFTALYGDGALEEARRLRE
oligomeric fraction [5]: 58%

Second part, the molecule after the results:

Ki [3]: 2 nM
Molecule: unlabeled Bim-BH3 peptide (23-residue synthetic peptide)

dissociation constant, yeast-displayed peptide, Mcl-1 (Mcl-1): low nanomolar range | dissociation constant, yeast-displayed peptide, Bcl-xL (Bcl-xL): low nanomolar range
Molecule: Bim-BH3: peptide derived from the BH3 region of human Bim; N-acetylated, C-amidated 23-mer in solution assays

— paper PMC2896288 (Journal of molecular biology, 2010)
